Experimental findings from ChEMBL document CHEMBL1121581, “4-Piperazinyl-10H-thieno[2,3-b][1,5]benzodiazepines as potential neuroleptics” (J Med Chem, 1980) are described below.

The test system of data set [1] is Mus musculus. The experiment in a line: Hypothermia in mice after peroral administration. The class given is functional.
Data set [2] is described as follows: Lethal dose in mice after perorla administration. The settings on record: mouse, in vivo, po. The class given is toxicity, organism-based.
In data set [3] the test system is Rattus norvegicus. Nature of the data set: Compound was assessed for its ability to block a conditioned avoidance response; Dose administered intraperitoneally is 40 mg/kg; 26-30%block. The settings on record: route intraperitoneal. The class given is functional. In short, it runs like this: (§1)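 Shuttle-box conditioned avoidance in Lilly Wistar rats (120–130 g) pretrained to a 5-s buzzer with mild shock after a 1-s failure to respond. Groups of five had 10-min habituation and a 20-min test. Block was taken as shocks received as % of buzzer presentations and graded 0–5. Maximum dose was half the rotarod-disruption ED₅₀.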

Data set [4] relates to Rattus norvegicus. Nature of the data set: Compound was assessed for its ability to block a conditioned avoidance response; Dose administered intraperitoneally is 50 mg/kg; 26-30%block. The class given is functional. The settings on record: route intraperitoneal. In a few lines: as §1
The subject of data set [5] is Rattus norvegicus. The experiment in a line: Compound was assessed for its ability to produce catalepsy in rats; Dose administered perorally is 25 mg/kg; Group score is 8-15. The class given is functional. The settings on record: route oral. In a few lines:
(§2)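 Groups of eight Lilly Wistar rats (180–190 g) were dosed orally, then checked at 0.5, 1, 1.5, 2, 3, 4 and 5 h. Front paws were placed on a 1.5-cm rod 7 cm above the table, and hold time was recorded up to 20 min. Each rat was scored 0–5 and its maximum scores were summed per group (maximum 40), then graded 0–4.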

Data set [6] concerns Rattus norvegicus. Nature of the data set: Compound was assessed for its ability to block a conditioned avoidance response; Dose administered perorally is 40 mg/kg; 26-30%block. In kind it is functional. The settings on record: route oral. In short, it runs like this: (§3)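 Lilly Wistar rats (120–130 g) trained in a shuttle box to cross on a 5-s buzzer, with mild shock if no response within 1 s of buzzer end. Only rats with a high conditioned response were used. Groups of five were dosed orally 1 h 50 min before the session, then habituated 10 min and tested 20 min. Shocks were scored as % of stimuli and graded 0–5.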

The subject of data set [7] is Rattus norvegicus. The experiment in a line: Compound was assessed for its ability to produce catalepsy in rats; Dose administered perorally is 8 mg/kg; Group score is 4-7. The class given is functional. The settings on record: route oral. In a few lines: as §2
In data set [8] the test system is Rattus norvegicus. Nature of the data set: Compound was assessed for its ability to block a conditioned avoidance response; Dose administered perorally is 4 mg/kg; 26-30%block. In kind it is functional. The settings on record: route oral. In short, it runs like this:
as §3

Data set [9] has as its system Rattus norvegicus. Nature of the data set: Compound was assessed for its ability to block a conditioned avoidance response; Dose administered perorally is 10 mg/kg; 51-75%block. The settings on record: route oral. The class given is functional. In a few lines: as §3
The test system of data set [10] is Rattus norvegicus. The experiment in a line: Compound was assessed for its ability to produce catalepsy in rats; Dose administered perorally is 10 mg/kg; Group score is 8-15. The settings on record: route oral. In kind it is functional. In a few lines:
as §2

The test system of data set [11] is Rattus norvegicus. The experiment in a line: Compound was assessed for its ability to produce catalepsy in rats; Dose administered perorally is 60 mg/kg; Group score is 8-15. The settings on record: route oral. The class given is functional. In short, it runs like this:
as §2

The subject of data set [12] is Rattus norvegicus. Nature of the data set: Compound was assessed for its ability to produce catalepsy in rats; Dose administered subcutaneously is 30 mg/kg; Group score is 4-7. The class given is functional. The settings on record: route subcutaneous.
The test system of data set [13] is Rattus norvegicus. The experiment in a line: Compound was assessed for its ability to block a conditioned avoidance response; Dose administered intraperitoneally is 20 mg/kg; 26-30%block. In kind it is functional. The settings on record: route intraperitoneal. In short, it runs like this:
as §1

Data set [14] has as its system Rattus norvegicus. The experiment in a line: Compound was assessed for its ability to produce catalepsy in rats; Dose administered perorally is 25 mg/kg; Group score is 16-30. The class given is functional. The settings on record: route oral. In a few lines:
as §2

The test system of data set [15] is Rattus norvegicus. The experiment in a line: Compound was assessed for its ability to block a conditioned avoidance response; Dose administered perorally is 1.25 mg/kg; 51-75%block. The class given is functional. The settings on record: route oral. In short, it runs like this:
as §3

For data set [16], the system named is Rattus norvegicus. The experiment in a line: Compound was assessed for its ability to produce catalepsy in rats; Dose administered perorally is 1.25 mg/kg; Group score is 16-30. The settings on record: route oral. The class given is functional. In a few lines: as §2
The test system of data set [17] is Rattus norvegicus. Nature of the data set: Compound was assessed for its ability to produce catalepsy in rats; Dose administered perorally is 50 mg/kg; Group score is 8-15. The settings on record: route oral. The class given is functional. In short, it runs like this:
as §2

Data set [18] concerns Rattus norvegicus. Nature of the data set: Compound was assessed for its ability to block a conditioned avoidance response; Dose administered perorally is 25 mg/kg; 26-30%block. The class given is functional. The settings on record: route oral, in the assay text read “31-50%block” for “26-30%block”. In short, it runs like this: as §3
For data set [19], the system named is Rattus norvegicus. The experiment in a line: Compound was assessed for its ability to block a conditioned avoidance response; Dose administered perorally is 8 mg/kg; 76-99%block. The class given is functional. The settings on record: route oral. In short, it runs like this: as §3
The subject of data set [20] is Rattus norvegicus. Nature of the data set: Compound was assessed for its ability to produce catalepsy in rats; Dose administered perorally is 50 mg/kg; Group score is 0-3. The class given is functional. The settings on record: route oral. In short, it runs like this: as §2
For data set [21], the system named is Rattus norvegicus. Nature of the data set: Compound was assessed for its ability to block a conditioned avoidance response; Dose administered intraperitoneally is 20 mg/kg; 31-50%block. The class given is functional. The settings on record: route intraperitoneal. In a few lines:
as §1

Data set [22] relates to Rattus norvegicus. The experiment in a line: Compound was assessed for its ability to block a conditioned avoidance response; Dose administered perorally is 2.5 mg/kg; 31-50%block. The class given is functional. The settings on record: route oral. In short, it runs like this:
as §3

In data set [23] the test system is Rattus norvegicus. The experiment in a line: Compound was assessed for its ability to produce catalepsy in rats; Dose administered perorally is 2.5 mg/kg; Group score is 31-40. The class given is functional. The settings on record: route oral. In a few lines:
as §2

What is called LD50 is the dose expected to kill half of the subjects tested. Lower therefore signals greater toxicity. In turn, `CCc1cc2c(s1)Nc1ccc(F)cc1N=C2NCCN(C)C` came in with an EDmin in data set [1] of 200 mg/kg. The molecule also came in with an LD50 in [2] of 400 mg/kg. In data set [3], the Activity turned out to be 1.
As for `CCc1cc2c(s1)Nc1ccc(F)cc1N=C2NCCCN(C)C`, the EDmin in [1] was >400 mg/kg. For the same molecule, in [2], the LD50 was > 800 mg/kg. This molecule came in with an Activity in [4] of 1.
On to `CCc1cc2c(s1)Nc1ccc(F)cc1N=C2N1CCN(Cc2ccccc2)CC1`, for which the EDmin in data set [1] was determined as 200 mg/kg. Besides, the LD50 in data set [2] was > 400 mg/kg. For the same molecule, the Activity in data set [5] is 2; in data set [6], 1.
`CCc1cc2c(s1)Nc1cc(F)ccc1N=C2N1CCN(C)CC1` had an EDmin in [1] of 12.5 mg/kg. For the same molecule, in data set [2], the LD50 was determined as 150 mg/kg. In addition, the Activity in data set [7] and in data set [8] was 1 each time.
`Cc1cc2c(s1)Nc1ccc(F)cc1N=C2N1CC[N+](C)([O-])CC1`: the EDmin in [1] came out at 6.25 mg/kg. Moreover, the LD50 in data set [2] came out at 200 mg/kg. For the same molecule, the figures for the Activity in data set [9] and in data set [10] were 3 and 2, respectively.
Consider `CCc1cc2c(s1)Nc1ccc(F)cc1N=C2N1CCNCC1`, for which the EDmin in data set [1] was determined as 100 mg/kg. Besides, the LD50 in [2] is > 800 mg/kg. Also, the Activity is 2 in [11], 1 in [12] and 1 in [13].
The molecule `CCc1cc2c(s1)Nc1cc(F)c(F)cc1N=C2N1CCN(C)CC1` had an EDmin in data set [1] of 6.25 mg/kg. The molecule also gave an LD50 in data set [2] of 300 mg/kg. In addition, the Activity in data set [9] and in [14] was 3 throughout.
Turning to `O=C(CCCN1CCC(O)(c2ccc(Cl)cc2)CC1)c1ccc(F)cc1` [HALOPERIDOL], the EDmin in data set [1] came out at 3 mg/kg. Further, the 50% lethal dose (LD50) in data set [2] is > 100 mg/kg. Besides, the Activity in data set [15] and in [16] was 3 each time.
Turning to `CCc1cc2c(s1)Nc1cc(C)ccc1N=C2N1CCN(C)CC1`, the EDmin in [1] came to 50 mg/kg. Besides, the LD50 in [2] was determined as 150 mg/kg. The Activity in data set [17] and in data set [18] was 2 in each case.
Regarding `Cc1cc2c(s1)Nc1ccc(F)cc1N=C2N1CCN(C)CC1` [FLUMEZAPINE], in data set [1], the EDmin is 3 mg/kg. The LD50 in data set [2] was determined as 200 mg/kg. Also, the Activity in data set [7] is recorded as 1; in [19] it was 4.
Molecule `CCc1cc2c(s1)Nc1ccc(F)cc1N=C2NCCN1CCCC1` registered an EDmin in [1] of 200 mg/kg. The LD50 in data set [2] was > 400 mg/kg. For the same molecule, the Activity in data set [20] was 0; in [21], 2.
The molecule `OCCN1CCN(CC/C=C2/c3ccccc3Sc3ccc(C(F)(F)F)cc32)CC1` [Z-FLUPENTIXOL] came in with an EDmin in data set [1] of 3 mg/kg. The 50% lethal dose (LD50) in [2] is 300 mg/kg. The Activity in [22] was 2; in [23], 4.
